From ChEMBL document CHEMBL4825665, “Effective degradation of EGFRL858R+T790M mutant proteins by CRBN-based PROTACs through both proteosome and autophagy/lysosome degradation systems” (Eur J Med Chem, 2021) come the findings set out here.

One test concerns PC-9. Nature of the test: Antiproliferative activity against human PC-9 cells assessed as inhibition of cell growth measured after 72 hrs by CCK-8 assay. The class given is functional, cell-based. The settings on record: PC-9, 72 h. The method, boiled down:
(§1)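 Cells seeded at 3000 cells/well in 96-well plates and treated with graded compound concentrations one day later for 72 h. CCK-8 was added for 1–4 h and absorbance read at 450 nm. Lung cancer lines were kept in RPMI 1640 with 10% fetal calf serum at 37 °C and 5% CO₂.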

Test [1] can be described thus: Antiproliferative activity against human PB1 cells assessed as inhibition of cell growth measured after 72 hrs by CCK-8 assay. The settings on record: PB1, 72 h. The class given is functional, cell-based. The method, boiled down:
as §1

Another test concerns NCI-H1975. Nature of the test: Antiproliferative activity against human NCI-H1975 cells assessed as inhibition of cell growth measured after 72 hrs by CCK-8 assay. The class given is functional, cell-based. Conditions: NCI-H1975, 72 h. The method, boiled down:
as §1

A further test concerns HEK-293T. Briefly: Cytotoxicity against human HEK293T cells assessed as inhibition of cell growth measured after 72 hrs by CCK-8 assay. The format is cell-based. The gist of the method:
as §1

For another test, the system named is BJ. Briefly: Cytotoxicity against human BJ cells assessed as inhibition of cell growth measured after 72 hrs by CCK-8 assay. The format is cell-based. The gist of the method: as §1
The next test relates to HCC827. Nature of the test: Antiproliferative activity against human HCC827 cells assessed as inhibition of cell growth measured after 72 hrs by CCK-8 assay. The format is functional, cell-based. The settings on record: HCC827, 72 h. The gist of the method:
as §1

The subject of the next test is A549. Nature of the test: Antiproliferative activity against human A549 cells assessed as inhibition of cell growth measured after 72 hrs by CCK-8 assay. The class given is functional, cell-based. Conditions: A549, 72 h. The gist of the method: as §1
The test system of another test is BaF3. Nature of the test: Antiproliferative activity against mouse BaF3 cells assessed as inhibition of cell growth measured after 72 hrs by CCK-8 assay. The format is functional, cell-based. The settings on record: BaF3, 72 h. The gist of the method:
as §1

Each structure is given as a SMILES string.

Consider `C=CC(=O)Nc1cc2c(Nc3ccc(F)c(Cl)c3)ncnc2cc1OCCCN1CCNCC1`, for which the concentration for half-maximal inhibition (IC50) worked out at 0.00112 µM with PC-9; 0.0334 µM in test [1]; 0.162 µM with NCI-H1975; 21.8 µM with HEK-293T; 2.75 µM in the test with BJ.
For `C=CC(=O)Nc1cc2c(Nc3ccc(F)c(Cl)c3)ncnc2cc1OCCCN1CCN(C(=O)CNc2cccc3c2C(=O)N(C2CCC(=O)NC2=O)C3=O)CC1` (stereo not drawn), in that order: 0.005 µM, 0.19 µM, 0.234 µM, > 10 µM and > 10 µM.
The matching figures for `C=CC(=O)Nc1cc2c(Nc3ccc(F)c(Cl)c3)ncnc2cc1OCCCN1CCN(C(=O)CCCNc2cccc3c2C(=O)N(C2CCC(=O)NC2=O)C3=O)CC1` (stereo not drawn): 0.00138 µM, 0.145 µM, 0.209 µM, 14.7 µM and > 10 µM.
The matching figures for `C=CC(=O)Nc1cc2c(Nc3ccc(F)c(Cl)c3)ncnc2cc1OCCCN1CCN(C(=O)CCCCNc2cccc3c2C(=O)N(C2CCC(=O)NC2=O)C3=O)CC1` (stereo not drawn): 0.000452 µM, 0.122 µM, 0.0354 µM, > 10 µM and > 10 µM.
With `C=CC(=O)Nc1cc2c(Nc3ccc(F)c(Cl)c3)ncnc2cc1OCCCN1CCN(C(=O)CCNc2cccc3c2C(=O)N(C2CCC(=O)NC2=O)C3=O)CC1` (stereo not drawn), the IC50 in the test with PC-9 was 0.000977 µM; in test [1] it was 0.163 µM; in the test with NCI-H1975, 0.11 µM; in the test with HEK-293T, > 10 µM; with BJ, > 10 µM.
Consider `C=CC(=O)Nc1cc2c(Nc3ccc(F)c(Cl)c3)ncnc2cc1OCCCN1CCOCC1` [CANERTINIB], for which the IC50 was determined as 0.000859 µM in the test on PC-9; 0.0702 µM in test [1]; 0.0113 µM in the test on NCI-H1975; 0.000378 µM in the test with HCC827; 7.16 µM with A549; 0.0092 µM in the test on BaF3. Besides, the IC50 with HEK-293T is 6 µM; in the test on BJ it was 5.61 µM.
